Key:
Conditions in all cases: in vivo
Rattus norvegicus [1] = assay: Toxicity in Sprague-Dawley rat assessed as effect on body surface temperature at 20 mg/kg, iv every 8 hrs for 7 days; assay type: organism-based; design: dose 20 mg/kg, route intravenous
Outline: (§1)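 Daily cage-side observations covered food and water intake, body weight, body surface temperature and general well-being. Sprague-Dawley rats (6 to 8 weeks old) were dosed via a jugular vein cannula for 7 days, with a saline placebo control. Groups were compared by analysis of variance.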

Rattus norvegicus [2] = assay: Neurotoxicity in Sprague-Dawley rat assessed as effect on motor control at 30 mg/kg, iv every 12 hrs for 7 days; assay type: toxicity, organism-based; design: dose 30 mg/kg, route intravenous
Outline: (§2)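 Motor control was tested daily by requiring each rat to walk for 5 min on a rotarod treadmill. Sprague-Dawley rats (6 to 8 weeks old) were dosed via a jugular vein cannula for 7 days, with a saline placebo control.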

Rattus norvegicus [3] = assay: Nephrotoxicity in Sprague-Dawley rat assessed as occurrence of moderate cortical proximal convoluted tubule necrosis at 30 mg/kg, iv every 12 hrs for 7 days; assay type: toxicity, organism-based; design: dose 30 mg/kg, route intravenous
Outline: (§3)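 Sprague-Dawley rats (6 to 8 weeks old) were dosed for 7 days via a jugular vein cannula at 20 mg/kg/8 h (n = 9) or 30 mg/kg/12 h (n = 11), with a saline placebo group (n = 8). Kidneys were examined histologically post mortem by a blinded histologist. Lesion severity was graded 1+ (mild), 2+ (moderate) or 3+ (severe), and the number of animals showing each lesion was counted.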

Rattus norvegicus [4] = assay: Nephrotoxicity in Sprague-Dawley rat assessed as occurrence of severe pallor of outer stripe of proximal tubule at 30 mg/kg, iv every 12 hrs for 7 days; assay type: toxicity, organism-based; design: dose 30 mg/kg, route intravenous; outline: as §3
Rattus norvegicus [5] = assay: Neurotoxicity in Sprague-Dawley rat assessed as effect on motor control at 20 mg/kg, iv every 8 hrs for 7 days; assay type: toxicity, organism-based; design: dose 20 mg/kg, route intravenous; outline: as §2
Rattus norvegicus [6] = assay: Toxicity in Sprague-Dawley rat assessed as effect on water consumption at 30 mg/kg, iv every 12 hrs for 7 days; assay type: organism-based; design: dose 30 mg/kg, route intravenous; outline: as §1
Rattus norvegicus [7] = assay: Neurotoxicity in Sprague-Dawley rat assessed as decreased locomotor activity at 30 mg/kg, iv every 12 hrs for 6 days relative to control; assay type: toxicity, organism-based; design: dose 30 mg/kg, route intravenous
Outline: (§4)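 Locomotor activity was recorded daily with a photobeam activity meter as part of a functional screening battery. Sprague-Dawley rats (6 to 8 weeks old) received 30 mg/kg/12 h via a jugular vein cannula for 7 days (n = 11), compared with saline placebo (n = 8). The treatment day was reported for each comparison.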

Rattus norvegicus [8] = assay: Toxicity in Sprague-Dawley rat assessed as effect on food uptake at 20 mg/kg, iv every 8 hrs for 7 days; assay type: organism-based; design: dose 20 mg/kg, route intravenous; outline: as §1
Rattus norvegicus [9] = assay: Nephrotoxicity in Sprague-Dawley rat assessed as occurrence of severe protein/cellular casts in proximal tubule at 150 mg/kg, iv every 12 hrs for 7 days; assay type: toxicity, organism-based; design: dose 150 mg/kg, route intravenous
Rattus norvegicus [10] = assay: Neurotoxicity in Sprague-Dawley rat assessed as effect on forelimb grip strength at 20 mg/kg, iv every 8 hrs for 7 days; assay type: toxicity, organism-based; design: dose 20 mg/kg, route intravenous
Outline: (§5)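 Forelimb grip strength was tested daily using a horizontal retort stand. Each rat had to hang from the horizontal beam holding its own body weight to pass. Rats (Sprague-Dawley, 6 to 8 weeks old) were dosed via a jugular vein cannula for 7 days, with a saline placebo control.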

Rattus norvegicus [11] = assay: Nephrotoxicity in Sprague-Dawley rat assessed as occurrence of mild nuclear pyknosis at 30 mg/kg, iv every 12 hrs for 7 days; assay type: toxicity, organism-based; design: dose 30 mg/kg, route intravenous; outline: as §3
Rattus norvegicus [12] = assay: Toxicity in Sprague-Dawley rat assessed as effect on food uptake at 30 mg/kg, iv every 12 hrs for 7 days; assay type: organism-based; design: dose 30 mg/kg, route intravenous; outline: as §1
Rattus norvegicus [13] = assay: Nephrotoxicity in Sprague-Dawley rat assessed as occurrence of mild cortical proximal convoluted tubule necrosis at 30 mg/kg, iv every 12 hrs for 7 days; assay type: toxicity, organism-based; design: dose 30 mg/kg, route intravenous; outline: as §3
Rattus norvegicus [14] = assay: Nephrotoxicity in Sprague-Dawley rat assessed as occurrence of severe nuclear pyknosis at 150 mg/kg, iv every 12 hrs for 7 days; assay type: toxicity, organism-based; design: dose 150 mg/kg, route intravenous
Rattus norvegicus [15] = assay: Toxicity in Sprague-Dawley rat assessed as effect on water consumption at 20 mg/kg, iv every 8 hrs for 7 days; assay type: organism-based; design: dose 20 mg/kg, route intravenous; outline: as §1
Rattus norvegicus [16] = assay: Nephrotoxicity in Sprague-Dawley rat assessed as occurrence of severe intracellular mineralization at 150 mg/kg, iv every 12 hrs for 7 days; assay type: toxicity, organism-based; design: dose 150 mg/kg, route intravenous
Rattus norvegicus [17] = assay: Nephrotoxicity in Sprague-Dawley rat assessed as occurrence of moderate protein/cellular casts in proximal tubule at 30 mg/kg, iv every 12 hrs for 7 days; assay type: toxicity, organism-based; design: dose 30 mg/kg, route intravenous; outline: as §3
Rattus norvegicus [18] = assay: Nephrotoxicity in Sprague-Dawley rat assessed as occurrence of mild protein/cellular casts in proximal tubule at 30 mg/kg, iv every 12 hrs for 7 days; assay type: toxicity, organism-based; design: dose 30 mg/kg, route intravenous; outline: as §3
Rattus norvegicus [19] = assay: Nephrotoxicity in Sprague-Dawley rat assessed as occurrence of severe protein/cellular casts in proximal tubule at 30 mg/kg, iv every 12 hrs for 7 days; assay type: toxicity, organism-based; design: dose 30 mg/kg, route intravenous; outline: as §3
Rattus norvegicus [20] = assay: Toxicity in Sprague-Dawley rat assessed as effect on body surface temperature at 30 mg/kg, iv every 12 hrs for 7 days; assay type: organism-based; design: dose 30 mg/kg, route intravenous; outline: as §1
Rattus norvegicus [21] = assay: Neurotoxicity in Sprague-Dawley rat assessed as decreased locomotor activity at 30 mg/kg, iv every 12 hrs for 2 days relative to control; assay type: toxicity, organism-based; design: dose 30 mg/kg, route intravenous; outline: as §4
Rattus norvegicus [22] = assay: Nephrotoxicity in Sprague-Dawley rat assessed as occurrence of mild interstitial nephritis at 30mg/kg, iv every 12 hrs for 7 days; assay type: toxicity, organism-based; outline: as §3
Rattus norvegicus [23] = assay: Nephrotoxicity in Sprague-Dawley rat assessed as occurrence of mild protein/cellular casts in proximal tubule at 20 mg/kg, iv every 8 hrs for 7 days; assay type: toxicity, organism-based; design: dose 20 mg/kg, route intravenous; outline: as §3
Rattus norvegicus [24] = assay: Nephrotoxicity in Sprague-Dawley rat assessed as occurrence of severe cortical proximal convoluted tubule necrosis at 150 mg/kg, iv every 12 hrs for 7 days; assay type: toxicity, organism-based; design: dose 150 mg/kg, route intravenous
Rattus norvegicus [25] = assay: Neurotoxicity in Sprague-Dawley rat assessed as effect on forelimb grip strength at 30 mg/kg, iv every 12 hrs for 7 days; assay type: toxicity, organism-based; design: dose 30 mg/kg, route intravenous; outline: as §5

## COLISTIMETHATE SODIUM
Rattus norvegicus [1]
  Activity: Non-toxic
Rattus norvegicus [2]
  Activity: Non-toxic
Rattus norvegicus [3]
  Activity: Toxic
Rattus norvegicus [4]
  Activity: Toxic
Rattus norvegicus [5]
  Activity: Non-toxic
Rattus norvegicus [6]
  Activity: Non-toxic
Rattus norvegicus [7]
  Activity: Toxic
Rattus norvegicus [8]
  Activity: Non-toxic
Rattus norvegicus [9]
  Activity: Toxic
Rattus norvegicus [10]
  Activity: Non-toxic
Rattus norvegicus [11]
  Activity: Toxic
Rattus norvegicus [12]
  Activity: Non-toxic
Rattus norvegicus [13]
  Activity: Toxic
Rattus norvegicus [14]
  Activity: Toxic
Rattus norvegicus [15]
  Activity: Non-toxic
Rattus norvegicus [16]
  Activity: Toxic
Rattus norvegicus [17]
  Activity: Toxic
Rattus norvegicus [18]
  Activity: Toxic
Rattus norvegicus [19]
  Activity: Toxic
Rattus norvegicus [20]
  Activity: Non-toxic
Rattus norvegicus [21]
  Activity: Toxic
Rattus norvegicus [22]
  Activity: Toxic
Rattus norvegicus [23]
  Activity: Toxic
Rattus norvegicus [24]
  Activity: Toxic
Rattus norvegicus [25]
  Activity: Non-toxic

Source: ChEMBL document CHEMBL1255273, “Subacute toxicity of colistin methanesulfonate in rats: comparison of various intravenous dosage regimens” (Antimicrob Agents Chemother, 2008)
